# Compound activity as filed in PubChem BioAssay.
# KCNK3 block = human KCNK3 channel inhibitors, primary screen, CHO cells, FluxOR thallium flux, B-score | AID 602410, 2012 | actives 0.84% (n = 340,000) | B-score at 10 µM | FluxOR fluorescence; active compounds read low | Potassium channel subfamily K member 3 (Homo sapiens), O14649;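 active = B-score under library mean minus 4 SD, starting fluorescence ratio at most library mean plus 5 SD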;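 also: more negative B-score means stronger inhibition of thallium flux through KCNK3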
# hERG protect = hERG rescue from dofetilide block, primary screen, cell-based, CHO-hERG, FluxOR thallium flux, dofetilide IC70 | dofetilide IC70 present | AID 1511, 2009 | actives 0.51% (n = 310,000) | activation (rescue from dofetilide block), less the hit threshold, % at 10 µM | Voltage-gated inwardly rectifying potassium channel KCNH2 (Homo sapiens), Q12809;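 active = activation above the mean of controls blocked by dofetilide plus 5 SD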;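 also: thallium influx through hERG after potassium depolarization seen as dye fluorescence rise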
# KCNK9 inh = KCNK9 potassium channel inhibitors, primary screen, HEK293 cells, thallium flux | FluxOR thallium flux fluorescence; active compounds read low | actives 1.2% (n = 310,000) | Potassium channel subfamily K member 9 (Homo sapiens), Q9NPC2 | B-score at 10 µM;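 active = ratio B-score over 3 SD below the library mean, with starting fluorescence within 5 SD of its mean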;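 also: negative B-score means less thallium flux so channel inhibition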
# Kir21 block = inhibitors of mouse Kir2.1 inward-rectifier potassium channel; Inward rectifier potassium channel 2 (Mus musculus), P35561; HEK293-Kir2.1, FluxOR thallium flux fluorescence; active compounds read low; B-score at 10 µM; actives 0.85% (n = 310,000);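 active = fluorescence ratio B-score at or below minus 3 SD of library scores, with starting-brightness B-score within 2 SD, cut at about -4.2 in these data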;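 also: channel flux triggered by added potassium and thallium sulfate stimulus; B-score of peak minus minimum fluorescence over baseline after thallium stimulus; more negative B-score means stronger Kir2.1 block with less thallium influx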
# KCNQ1 pot = potentiators or activators of KCNQ1 channel, primary screen, cell-based, thallium flux, high-throughput; Potassium voltage-gated channel subfamily KQT member 1 (Homo sapiens), P51787; AID 2648, 2010; B-score at 10 µM; actives 0.35% (n = 310,000); CHO-K1 KCNQ1, thallium flux FluxOR fluorescence; active compounds read high;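 active = fluorescence ratio B-score, a plate-corrected score, at least three library SD, with initial intensity B-score within 5 SD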
# Target sequence (P51787 whole entry, looked up): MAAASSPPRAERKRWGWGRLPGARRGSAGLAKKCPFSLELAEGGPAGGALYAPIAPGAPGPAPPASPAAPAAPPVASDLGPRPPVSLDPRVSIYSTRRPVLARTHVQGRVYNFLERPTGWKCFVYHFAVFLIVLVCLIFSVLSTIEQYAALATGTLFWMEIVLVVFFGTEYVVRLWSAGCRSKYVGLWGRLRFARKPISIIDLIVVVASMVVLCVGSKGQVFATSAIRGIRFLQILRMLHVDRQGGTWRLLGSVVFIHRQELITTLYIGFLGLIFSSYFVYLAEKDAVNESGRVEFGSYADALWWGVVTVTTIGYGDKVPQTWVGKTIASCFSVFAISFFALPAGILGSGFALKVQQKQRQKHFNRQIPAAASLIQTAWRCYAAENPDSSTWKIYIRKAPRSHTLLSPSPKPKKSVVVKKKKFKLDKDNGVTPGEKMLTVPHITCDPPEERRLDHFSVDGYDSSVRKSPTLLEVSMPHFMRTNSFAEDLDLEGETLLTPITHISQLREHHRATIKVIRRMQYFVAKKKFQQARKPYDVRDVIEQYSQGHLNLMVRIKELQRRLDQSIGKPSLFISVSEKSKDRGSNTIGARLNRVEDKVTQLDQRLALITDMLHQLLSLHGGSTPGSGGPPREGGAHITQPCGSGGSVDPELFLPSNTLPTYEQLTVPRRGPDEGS
#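 Assay system: CHO-K1 cells stably expressing KCNQ1. Medium: assay buffer for compound exposure, DMSO matched across wells. Timing: 37 °C overnight plating, 90-min dark dye load, 20-min compound pretreatment. Signal: kinetic FluxOR fluorescence, 10 s baseline plus 110 s post-stimulus.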
# KCNQ1 inh = inhibitors of human KCNQ1 channel, primary screen, cell-based, thallium flux, high-throughput; CHO-K1 KCNQ1, FluxOR thallium flux fluorescence; active compounds read high; AID 2642, 2010; B-score at 10 µM; actives 1.3% (n = 310,000); Potassium voltage-gated channel subfamily KQT member 1 (Homo sapiens), P51787;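 active = compounds whose thallium flux B-score, printed positive for inhibition, exceeds three library SD while starting fluorescence stays within three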;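 also: channel opened by potassium depolarization with thallium stimulus after 20 min compound exposure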
# KCNK9 block conf = KCNK9 potassium channel inhibitors, confirmation, HEK293 cells, thallium flux, duplicate; shares compounds with KCNK9 inh; FluxOR thallium flux fluorescence; inhibition, % at 10 µM; actives 43% (n = 4,900); AID 492992, 2010;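 active = thallium signal inhibited by more than 5 SD of the compound-free buffer control wells, on both duplicate plates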;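 also: 0% = assay buffer control wells without compound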
# Kir2-1 spec = mouse Kir2.1 channel inhibition, confirmation, selectivity assay for KCNK9 modulator project, cell-based, HEK293, thallium flux. AID 492993, 2010. inhibition, % at 10 µM. Kir2.1 cells, FluxOR thallium flux fluorescence. shares compounds with KCNK9 inh. actives 4% (n = 4,900);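 active = thallium signal drop more than 5 SD beyond the mean of the no-compound control wells, seen in both duplicate plates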;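 also: signal is fluorescence rise after thallium addition divided by baseline fluorescence; plate controls were assay buffer only for no effect and full block by chlorpromazine control for full effect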
# KCNK9 uninduced = thallium flux in non-induced HEK293 cells, confirmation, counter-screen for KCNK9 inhibitor project, cell-based, second counter screen, non-induced KCNK9-HEK293; shares compounds with KCNK9 inh; FluxOR thallium flux; inhibition, % at 10 µM; actives 40% (n = 4,900); AID 492997, 2010;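 active = thallium signal drop beyond 5 SD of the untreated control mean, on both duplicate plates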;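 also: plate controls were buffer only IC0 wells for no effect and SID17386958 at its maximal inhibitory level for full effect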
# * hit, by the source's call; i = inactive; . = no result shown. Shown are actives, neighbours in structure and some others; about 3.7% of the full set was active somewhere.
SMILES,KCNK3 block,hERG protect,KCNK9 inh,Kir21 block,KCNQ1 pot,KCNQ1 inh,KCNK9 block conf,Kir2-1 spec,KCNK9 uninduced
COc1cccc(C2CCCN2Cc2nc(CCC(C)C)no2)c1 (configuration not stated),i,-15.0,i,0.26,i,i,i,i,i
O=C(O)CN1C(=O)/C(=C\c2cccc(OCc3ccccc3F)c2)SC1=S,i,-8.6,i,0.47,i,i,i,i,i
CCOC(=O)c1cc2occc2n1Cc1ccc(F)cc1,i,-7.8,-8.28*,0.62,i,i,i,i,30.0%*
O=C(CSc1nc2ccc(Nc3nc(N4CCOCC4)nc(N4CCOCC4)n3)cc2s1)Nc1ccccc1Cl,i,-9.5,i,-0.07,i,i,.,.,.
COc1ccccc1OCC(O)Cn1c(=N)n(CCN2CCCCC2)c2ccccc21 (configuration not stated),i,-17.2,i,-0.09,i,i,.,.,.
Cc1cc(C)cc(Oc2nc(C(F)(F)F)nc3ccccc23)c1,i,-3.5,i,0.52,i,i,i,i,24.0%*
COc1ccc(OC)c(/C=C2\SC(=S)N(NS(=O)(=O)c3ccc(C)cc3)C2=O)c1,i,-4.3,i,-0.23,i,i,i,i,i
CN1C2CCC1CC(NC(=O)c1cc(S(=O)(=O)N(C)C)c(Cl)cc1Cl)C2 (configuration not stated),i,.,.,.,.,.,.,.,.
COc1ccc(CN2C(=O)C(Cc3ccccc3)Nc3ncnc(N4CCCCC4)c32)cc1 (configuration not stated),i,-8.7,-13*,0.04,i,i,54.5%*,i,27.0%*
Cn1cccc1/C=N/NC(=O)CSc1nc2ccccc2n1C,i,-11.0,i,-1.71,i,i,.,.,.
CCOC(=O)COn1c(=O)c(-c2cccs2)[n+]([O-])c2ccccc21,i,-12.5,-8.32*,-4.19,i,i,46.5%*,i,47.0%*
CCC(=O)n1nc(NCc2ccccc2OC)nc1NCc1ccccc1OC,i,-11.7,i,0.69,i,8*,i,i,i
COC(=O)c1cc(CN2CCN(c3ccccc3C)CC2)ccc1O,i,-15.4,i,-1.24,i,i,i,i,i
O=C(/C=C/c1ccccc1)N1c2ccccc2Sc2ccc(C(F)(F)F)cc21,i,-14.1,-9.17*,0.11,i,i,26.0%*,i,35.5%*
COc1ccc(S(=O)(=O)N2CCCCCC2)cc1,i,-11.6,i,-0.01,i,i,.,.,.
NS(=O)(=O)c1ccc(CCNCC(=O)NCc2ccccc2Cl)cc1,i,-5.6,i,-0.1,i,i,.,.,.
O=S(=O)(c1ccc(F)cc1)N1CCN=C1SCc1cccnc1,i,-9.4,i,-3.57,i,i,.,.,.
COc1ccccc1C(=O)NCCC(=O)N(C)CC(=O)Nc1ccc(C)cc1,i,-10.8,i,0.11,i,i,.,.,.
Cc1ccc2c(c1)N(CCCC(=O)NCCC1=CCCCC1)C(=O)CO2,i,-6.6,i,-1.9,i,i,i,i,i
CCC(C)Sc1ccc([C@H]2N[C@@](Cc3ccccc3)(C(=O)OC)[C@H]3C(=O)N(CC)C(=O)[C@@H]23)cc1OC (some centres not stated),i,-4.7,i,1.24,i,i,.,.,.
CCC1(CC)Cc2ccccc2C(=O)N1,i,-2.8,i,0.47,i,i,.,.,.
COc1cccc(-c2nc(CS(=O)(=O)CC(=O)NCCCN3CCOCC3)c(C)o2)c1,i,-7.1,i,-0.22,i,i,.,.,.
Fc1cccc(-n2cc(-c3ccccc3)c3c(=S)nc[nH]c32)c1,i,-0.4,i,0.74,i,i,.,.,.
O=C(CN1C(=O)NC2(CCCC2)C1=O)OCc1ccc(Cl)cc1Cl,i,-16.9,i,-2.53,i,i,.,.,.
COc1ccc(CCC(=O)N2CCCC(Nc3ccc(OC)cc3)C2)cc1 (configuration not stated),i,-3.9,i,-3.13,i,i,i,i,i
SMILES,KCNK3 block,hERG protect,KCNK9 inh,Kir21 block,KCNQ1 pot,KCNQ1 inh,KCNK9 block conf,Kir2-1 spec,KCNK9 uninduced
CCOC(=O)C1=CC[C@@H](c2ccccc2Cl)N(S(=O)(=O)c2ccc(C)cc2)[C@H]1C(=O)OCC,i,.,.,.,.,.,.,.,.
CC(C)OCCCn1c(=NC(=O)c2cccs2)c(C#N)cc2c(=O)n3ccccc3nc21,i,-11.3,-8.51*,0.15,i,i,25.5%*,i,33.0%*
CN(C)C(=O)c1ccc(NC(=O)COC(=O)C2(c3ccccc3)CCCC2)cc1,i,.,.,.,.,.,.,.,.
CCC(=O)NNC(=O)c1cc(COc2cc(Cl)cc(Cl)c2)on1,i,-6.3,i,-1.53,i,i,.,.,.
Cc1c(N=NC2=C(O)CC(C)(C)CC2=O)cc2c(c1[N+](=O)[O-])C(C)(C)CC2(C)C,i,-11.3,i,0.67,i,6*,i,i,i
C/C(=N\NC(=O)C1CC1)c1ccc(OC(F)F)cc1,i,-10.1,i,-0.03,i,i,.,.,.
O=C(O)C1=CC2C=C(Cl)C=CC2OC1=O (configuration not stated),i,.,.,.,.,.,.,.,.
Fc1ccccc1-c1nc(-c2ccc(Cl)cc2)no1,i,-10.2,i,-1.6,i,i,.,.,.
Cc1nn(-c2ccccn2)c2c1C(c1ccsc1)C1=C(CCCC1=O)N2 (configuration not stated),i,-4.9,i,-0.01,i,i,.,.,.
Cc1ccc(S(=O)(=O)N(C)C)cc1NC(=O)CSc1nc2ncc(Cl)cc2[nH]1,i,.,.,.,.,.,.,.,.
O=C(Cc1ccc(Br)cc1)NCc1ccccc1,i,-6.6,i,0.04,i,i,.,.,.
